# Source: ChEMBL document CHEMBL5352427, “Isoquinolone derivatives as lysophosphatidic acid receptor 5 (LPA5) antagonists: Investigation of structure-activity relationships, ADME properties and analgesic effects” (Eur J Med Chem, 2022)
# Activity calls are given as the source filed them. No rule for the calls is given here.
# Legend:
# Format in all cases: functional, cell-based
# [1] = biological target: T1, Lysophosphatidic acid receptor 5 (Homo sapiens, UniProt Q9H1C0); assay: Antagonist activity at human LPA5 receptor expressed in RH7777 cells assessed as inhibition of EC80 concentration of hexadecyl LPA-induced calcium mobilization incubated for 15 mins by FLIPR method
# T1 sequence (Q9H1C0 whole entry): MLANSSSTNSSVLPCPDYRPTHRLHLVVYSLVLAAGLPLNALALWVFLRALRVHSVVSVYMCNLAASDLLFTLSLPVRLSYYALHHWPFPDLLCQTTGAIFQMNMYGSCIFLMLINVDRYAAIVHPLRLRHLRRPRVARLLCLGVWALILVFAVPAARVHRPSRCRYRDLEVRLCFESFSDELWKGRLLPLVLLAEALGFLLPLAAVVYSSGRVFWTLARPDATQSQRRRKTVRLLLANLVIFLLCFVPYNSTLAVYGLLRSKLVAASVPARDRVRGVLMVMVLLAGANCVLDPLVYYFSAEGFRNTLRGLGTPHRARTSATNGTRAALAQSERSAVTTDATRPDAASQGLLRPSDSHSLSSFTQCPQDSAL
# [2] = biological target: T1, Lysophosphatidic acid receptor 5; assay: Agonist activity at human LPA5 receptor expressed in RH7777 cells assessed as calcium mobilization incubated for 15 mins by FLIPR method
# In short: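 RH7777 cells stably expressing hLPA5, plated 20,000/well in 0.2% FBS medium 18–20 h, loaded 45 min at 37 °C with Calcium 5 dye in HBSS/20 mM HEPES/2.5 mM probenecid pH 7.4. […] Duplicates.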
# [3] = biological target: T1, Lysophosphatidic acid receptor 5; assay: Antagonist activity at human LPA5 receptor expressed in RH7777 cells assessed as inhibition of EC80 concentration of hexadecyl LPA-induced calcium mobilization incubated for 15 mins by FLIPR method relative to hexadecyl LPA
IC50 [1],Activity [2],inhibition ([3]; filed as antagonist),inhibition [3],SMILES
> 10 µM,inactive,–,–,COc1cc2c(C(=O)N3CCCCC3)cn(-c3cccnc3)c(=O)c2cc1OC
0.032 µM,inactive,105%,–,COc1cc2c(C(=O)N3CCCCC3)cn(-c3ccc4scc(C)c4c3)c(=O)c2cc1OC
1.1 µM,inactive,90%,–,COc1cc2c(C(=O)N3CCC(C)(C)CC3)cn(-c3cccc(N(C)C)c3)c(=O)c2cc1OC
0.99 µM,inactive,98%,–,COc1cc2c(C(=O)N3CCCCC3C)cn(-c3cccc(N(C)C)c3)c(=O)c2cc1OC (racemic)
0.89 µM,inactive,103%,–,COc1cc2c(=O)n(-c3cccc(N(C)C)c3)cc(C(=O)N3CCC(F)CC3)c2cc1OC1CCCC1
0.369 µM,inactive,96%,–,COc1cc2c(=O)n(-c3cccc(N(C)C)c3)cc(C(=O)N3CCC(F)CC3)c2cc1OC(C)C
1.1 µM,inactive,93%,–,COc1cc2c(C(=O)N3CCCCC3)cn(-c3ccc4occc4c3)c(=O)c2cc1OC
0.173 µM,inactive,107%,–,COc1cc2c(C(=O)N3CCCCC3)cn(-c3cccc(C(C)(C)C)c3)c(=O)c2cc1OC
0.48 µM,inactive,109%,–,CCCOc1cc2c(C(=O)N3CCC(F)CC3)cn(-c3cccc(N(C)C)c3)c(=O)c2cc1OC
1.37 µM,inactive,93%,–,COc1cc2c(=O)n(-c3cccc(N(C)C)c3)cc(C(=O)N3CCC(F)CC3)c2cc1O
1.49 µM,inactive,88%,–,COc1cc2c(C(=O)N3CCC(F)CC3)cn(-c3ccc4occc4c3)c(=O)c2cc1OC
> 10 µM,inactive,–,–,COc1cc2c(C(=O)N3CCCC3)cn(-c3cccc(N(C)C)c3)c(=O)c2cc1OC
> 10 µM,inactive,–,–,COc1cc2c(C(=O)N3CCC(C(N)=O)CC3)cn(-c3cccc(N(C)C)c3)c(=O)c2cc1OC
2.2 µM,inactive,71%,–,COc1cc2c(C(=O)N3CCOCC3)cn(-c3cccc(N(C)C)c3)c(=O)c2cc1OC
0.21 µM,inactive,108%,–,COc1cc2c(C(=O)N3CCCCC3)cn(-c3ccc4cccc(C)c4c3)c(=O)c2cc1OC
1.56 µM,inactive,87%,–,COc1cc2c(C(=O)N3CCC(C(F)(F)F)CC3)cn(-c3cccc(N(C)C)c3)c(=O)c2cc1OC
> 10 µM,inactive,–,–,COc1cc2c(C(=O)N3CCCCC3)cn(-c3ccncc3)c(=O)c2cc1OC
> 10 µM,inactive,–,–,COc1cc2c(C(=O)N3CCCCC3)cn(-c3cccc(C(N)=O)c3)c(=O)c2cc1OC
> 10 µM,inactive,–,–,COc1cc2c(C(=O)NC3CCCC3)cn(-c3cccc(N(C)C)c3)c(=O)c2cc1OC
> 10 µM,inactive,–,–,COc1cc2c(=O)n(-c3cccc(N(C)C)c3)cc(C(=O)N3CCC(F)CC3)c2cc1OCc1cccc2ccccc12
> 10 µM,inactive,–,–,COc1cc2c(C(=O)N3CCCCC3)cn(-c3cccc(C(=O)N(C)C)c3)c(=O)c2cc1OC
> 10 µM,inactive,–,–,COc1cc2c(C(=O)Nc3ccccc3)cn(-c3cccc(N(C)C)c3)c(=O)c2cc1OC

# The remaining lines, values behind:
SMILES,IC50 [1],Activity [2],inhibition ([3]; filed as antagonist),inhibition [3]
COc1cc2c(=O)n(-c3cccc(N(C)C)c3)cc(C(=O)N3CCC(F)CC3)c2cc1OCC(F)(F)F,2.5 µM,inactive,74%,–
COc1cc2c(C(=O)N(C)C)cn(-c3cccc(N(C)C)c3)c(=O)c2cc1OC,> 10 µM,inactive,–,–
COc1cc2c(C(=O)N3CCCCC3)cn(-c3cccc(OC(C)C)c3)c(=O)c2cc1OC,0.63 µM,inactive,100%,–
COc1cc2c(C(=O)N(C)OC)cn(-c3cccc(N(C)C)c3)c(=O)c2cc1OC,0.32 µM,inactive,–,33%
COc1cc2c(C(=O)N3C4CCC3CC4)cn(-c3cccc(N(C)C)c3)c(=O)c2cc1OC,> 10 µM,inactive,–,–
COc1cc2c(C(=O)NCc3ccccc3)cn(-c3cccc(N(C)C)c3)c(=O)c2cc1OC,> 10 µM,inactive,–,–
COc1cc2c(C(=O)N3CCC(c4ccc(F)cc4F)CC3)cn(-c3cccc(N(C)C)c3)c(=O)c2cc1OC,> 10 µM,inactive,–,–
COc1cc2c(C(=O)N3CCCCC3)cn(-c3ccc4onc(C)c4c3)c(=O)c2cc1OC,3.9 µM,inactive,56%,–
COc1cc2c(=O)n(-c3cccc(N(C)C)c3)cc(C(=O)N3CCC(F)CC3)c2cc1OCc1ccccn1,> 10 µM,inactive,–,–
COc1cc2c(C(=O)N3CCC3)cn(-c3cccc(N(C)C)c3)c(=O)c2cc1OC,> 10 µM,inactive,–,–
COc1cc2c(C(=O)N3CCCc4ccccc43)cn(-c3cccc(N(C)C)c3)c(=O)c2cc1OC,4.32 µM,inactive,86%,–
COc1cc2c(=O)n(-c3cccc(N(C)C)c3)cc(C(=O)N3CCC(F)CC3)c2cc1OC1CCCCC1,0.51 µM,inactive,96%,–
COc1cc2c(C(=O)N3C4CCCC3CC4)cn(-c3cccc(N(C)C)c3)c(=O)c2cc1OC,0.23 µM,inactive,103%,–
COc1cc2c(C(=O)N3CCCCC3)cn(-c3cccc(C(C)=O)c3)c(=O)c2cc1OC,1.76 µM,inactive,74%,–
COc1cc2c(C(=O)N3CCCCC3)cn(-c3ccc4sccc4c3)c(=O)c2cc1OC,0.64 µM,inactive,101%,–
CCNC(=O)c1cn(-c2cccc(N(C)C)c2)c(=O)c2cc(OC)c(OC)cc12,> 10 µM,inactive,–,–
COc1cc2c(C(=O)N3CCCCC3)cn(-c3ccccn3)c(=O)c2cc1OC,> 10 µM,inactive,–,–
CCCCCOc1cc2c(C(=O)N3CCC(F)CC3)cn(-c3cccc(N(C)C)c3)c(=O)c2cc1OC,0.23 µM,inactive,111%,–
CN(C)c1cccc(-n2cc(C(=O)N3CCC(F)CC3)c3ccccc3c2=O)c1,> 10 µM,inactive,–,–
COc1cc2c(C(=O)N3CCCCC3)cn(-c3cccc(C(C)C)c3)c(=O)c2cc1OC,0.063 µM,inactive,105%,–
COc1cc2c(C(=O)N(C)Cc3ccncc3)cn(-c3cccc(N(C)C)c3)c(=O)c2cc1OC,> 10 µM,inactive,–,–
COc1ccc2c(=O)n(-c3cccc(N(C)C)c3)cc(C(=O)N3CCC(F)CC3)c2c1,> 10 µM,inactive,–,–
COc1cc2c(C(=O)C3CCCCC3)cn(-c3cccc(N(C)C)c3)c(=O)c2cc1OC,> 10 µM,inactive,–,–
CCCCCNC(=O)c1cn(-c2cccc(N(C)C)c2)c(=O)c2cc(OC)c(OC)cc12,> 10 µM,inactive,–,–
